Experimental data as given in ChEMBL document CHEMBL1208706, “Synthesis, antidepressant evaluation and QSAR studies of novel 2-(5H-[1,2,4]triazino[5,6-b]indol-3-ylthio)-N-(substituted phenyl)acetamides” (2010).

test system: Mus musculus; experiment: Antidepressant activity in Swiss albino mouse assessed as reduction of immobility duration at 30 mg/kg, ip administered 3 times for 24 hrs measured after 1 hr last post dose by tail suspension test; format: functional; design: scale not given: the % may be the effect or the level left; conditions: route intraperitoneal
How it was run: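 Adult male Swiss albino mice (22 ± 2 g), housed with controlled humidity, temperature and day-night cycle. Compound in DMSO given ip at 30 mg/kg at t = 0, 18 and 24 h; vehicle controls got DMSO ip at 5 mL/kg. Tail suspension run 1 h after the final dose, immobility scored over 6 min. %DID = [(A − B)/A] × 100 against control; n = 6, mean ± SEM, one-way ANOVA with Dunnett's test.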

Going from `COc1ccc(NC(=O)CSc2nnc3c(n2)[nH]c2ccccc23)cc1` to `O=C(CSc1nnc2c(n1)[nH]c1ccccc12)Nc1ccc(Br)cc1`, the Activity rises from 20.82% to 67.59%.

Going from `O=C(CSc1nnc2c(n1)[nH]c1ccccc12)NCc1ccccc1` to `O=C(CSc1nnc2c(n1)[nH]c1ccccc12)Nc1ccccc1`, the Activity rises from 56.75% to 70.62%.

Compared with `COc1ccccc1NC(=O)CSc1nnc2c(n1)[nH]c1ccccc12`, `Cc1ccccc1NC(=O)CSc1nnc2c(n1)[nH]c1ccccc12` is lower in Activity: 24.3% for the first, 20.87% for the second.

First: O=C(CSc1nnc2c(n1)[nH]c1ccccc12)Nc1cccc(Br)c1
Second: Cc1cccc(NC(=O)CSc2nnc3c(n2)[nH]c2ccccc23)c1
The Activity of the first is higher: 66.57% for the first, 26.29% for the second.

Compared with `O=C(CSc1nnc2c(n1)[nH]c1ccccc12)Nc1ccccc1Cl`, `O=C(CSc1nnc2c(n1)[nH]c1ccccc12)Nc1ccccc1Br` is lower in Activity: 51.89% for the first, 42.84% for the second.

First: O=C(CSc1nnc2c(n1)[nH]c1ccccc12)Nc1ccccc1[N+](=O)[O-]
Second: O=C(CSc1nnc2c(n1)[nH]c1ccccc12)Nc1cccc([N+](=O)[O-])c1
The Activity of the first is lower: 42.66% for the first, 58.75% for the second.

First: COc1cccc(NC(=O)CSc2nnc3c(n2)[nH]c2ccccc23)c1
Second: O=C(CSc1nnc2c(n1)[nH]c1ccccc12)Nc1cccc(Cl)c1
The Activity of the first is lower: 31.08% for the first, 57.15% for the second.

Going from `O=C(CSc1nnc2c(n1)[nH]c1ccccc12)Nc1ccc(Cl)cc1` to `O=C(CSc1nnc2c(n1)[nH]c1ccccc12)Nc1ccc([N+](=O)[O-])cc1`, the Activity falls from 68.33% to 62.35%.

Compared with `Cc1ccc(NC(=O)CSc2n[nH]c3c4ccccc4nc-3n2)cc1`, `O=C(CSc1n[nH]c2c3ccccc3nc-2n1)NC1CCCCC1` is higher in Activity: 30.57% for the first, 47.51% for the second.

Compared with `CNCCC(Oc1ccc(C(F)(F)F)cc1)c1ccccc1` (stereo unspecified) [FLUOXETINE], `CN(C)CCCN1c2ccccc2CCc2ccccc21` [IMIPRAMINE] is lower in Activity: 69.48% for the first, 60.58% for the second.

Molecule `O=C(NCCN1CCOCC1)c1ccc(Cl)cc1` [MOCLOBEMIDE] has an Activity of 68.16%.
